Assay [1] is described as follows: inhibitors of TNFa-induced NFkB p65 translocation, primary screen, imaging, HUVEC, MLSMR starter and 10KST1 sets (AID 438;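 active = inhibition above 20% together with a positive visual image hit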;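 note: compound added about 3h40 before a 20 min TNFalpha stimulation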;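 for inhibition: signal is the nuclear over cytoplasmic p65 intensity ratio per well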). The conditions noted are these: HUVEC TNFa-induced p65 nuclear translocation; cell count: measured here: nuclei count (cytotoxicity indicator), at 2.08 µM; inhibition: at 2 µM, stronger effect = higher value, 0% TNFa-plus-vehicle, 100% no-TNFa wells.
Assay [2] is described as follows: reduction of polyQ htt aggregates in cells – imaging, exon1htt(103Q)mCFP cells, high-content imaging, primary screen (AID 483;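 active = visual image review flags a hit and inhibition of aggregation exceeds 20%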;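 note: compound exposure lasted 3 days before fixation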;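 for nuclei count: percent of the per-plate median nuclei count of sample wells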). The conditions noted are these: exon1htt(103Q)mCFP cell line, aggregate imaging, at 2 µM; inhibition of aggregation: stronger effect = higher value; nuclei count: measured here: cell count, toxicity.
The nature of assay [3]: endothelial E-selectin expression blockers – imaging, HUVEC, immunofluorescence, MLSMR starter and 10KST1 sets, primary screen (AID 487;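 active = visually confirmed hit in the image check and inhibition above 20%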;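 for inhibition: signal is fraction of cell area covered by stained E-selectin grains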;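 for nuclei count: 100% = median nuclei count of all wells on the same plate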). The conditions noted are these: HUVEC TNFalpha-induced E-selectin immunofluorescence imaging, at 2 µM; inhibition: stronger effect = higher value; nuclei count: measured here: cell number, toxicity.
Assay [4] addresses Voltage-gated potassium channel subunit beta-2 (Rattus norvegicus) (UniProt P62483). Description: inhibitors of rat Kvbeta2 reductase activity – biochemical, NADPH fluorescence, primary screen (AID 622;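 active = fluorescence slope higher than the sample average by over 3 SD, cut at about -0.22 in these data, passing the limit was not always enough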;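 note: slope of raw intensity against log time taken from 70 to 1610 s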). Particulars: recombinant KvBeta, 4-cyanobenzaldehyde reduction, at 10 µM, stronger effect = higher value.
For assay [5] the target is unchanged. The assay is described as follows: enhancers of rat Kvbeta2 NADPH turnover – biochemical, NADPH fluorescence, primary screen (AID 623;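 active = NADPH fluorescence slope more negative than the mean of all samples by about 3 SD, 99.7% confidence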;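 note: fluorescence intensity change per second fitted from 20 to 320 s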). The conditions noted are these: Recombinant KvBeta, NADPH fluorescence decrease slope, 10 min; at 10 µM; stronger effect = lower value.
Assay [6] has as its target Muscarinic acetylcholine receptor M4 (Homo sapiens) (UniProt P08173). The assay is described as follows: M4-linked GIRK flux change, two-sided – cell-based, HEK293 M4/GIRK, thallium flux, BTC-AM, M4 allosteric agonist project, primary screen (AID 625;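 active = fluorescence slope after compound addition differing from the mean of all tested samples at 99.7% confidence, mostly higher but some lower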;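 note: thallium influx through GIRK channels coupled to M4 in HEK293 cells with BTC-AM dye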). Particulars: at 10 µM, actives lie on both sides. In a few lines: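 Assay system: HEK293 cells with M4 receptor and GIRK channels / Controls: carbachol and DMSO controls / Schedule: 1 h dye loading, 2 min kinetic read / Technique: kinetic fluorescence with BTC-AM dye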

Assay [7] is described as follows: blockers of RIG-like receptor reporter activation – cell-based, Sendai virus stimulus, luciferase, 10K MLSCN set, TLR/RLR signaling modifier project, primary screen (AID 602276).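 Note: firefly luciferase from ISG56 promoter only with Renilla not read in this screen; 0% = Sendai virus plus DMSO and 100% = medium plus DMSO without virus.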 Particulars: HEK293 RL24 IRF3 luciferase reporter, at 10 µM, stronger effect = higher value.
Assay [8] can be described thus: TLR3 IRF3 reporter activation blockers – cell-based, poly I:C stimulus, luciferase, 10K MLSCN set, primary screen (AID 602277;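 active = inhibition of the reporter signal at or above 50%; inactive = inhibition below 50%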). The conditions noted are these: HEK293-TLR3 RL24 IRF3 luciferase reporter, at 10 µM, stronger effect = higher value.

The values that follow come from PubChem BioAssay.

Active and inactive are the calls of the source.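 Rule for the calls, unless noted: active = inhibition at or above 50% at 10 µM; inactive = inhibition below 50%.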

For orientation: inhibition means the relative decrease from the control value, in per cent.

Sequence of Muscarinic acetylcholine receptor M4 (Homo sapiens) (P08173 whole entry, looked up): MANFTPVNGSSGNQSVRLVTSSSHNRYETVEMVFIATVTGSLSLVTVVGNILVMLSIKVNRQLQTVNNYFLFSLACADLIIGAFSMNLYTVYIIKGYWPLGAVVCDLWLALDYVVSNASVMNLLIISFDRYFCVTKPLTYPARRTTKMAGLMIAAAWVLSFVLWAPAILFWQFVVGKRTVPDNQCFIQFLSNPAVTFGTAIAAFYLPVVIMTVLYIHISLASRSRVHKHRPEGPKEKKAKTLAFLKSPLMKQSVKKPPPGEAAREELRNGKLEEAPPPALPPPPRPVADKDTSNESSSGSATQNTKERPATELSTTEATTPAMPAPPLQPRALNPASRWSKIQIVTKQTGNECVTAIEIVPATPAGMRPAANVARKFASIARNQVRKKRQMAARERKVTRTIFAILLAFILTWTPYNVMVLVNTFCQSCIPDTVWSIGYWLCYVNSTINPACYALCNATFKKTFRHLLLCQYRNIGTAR
Sequence of Voltage-gated potassium channel subunit beta-2 (Rattus norvegicus) (P62483 whole entry, looked up): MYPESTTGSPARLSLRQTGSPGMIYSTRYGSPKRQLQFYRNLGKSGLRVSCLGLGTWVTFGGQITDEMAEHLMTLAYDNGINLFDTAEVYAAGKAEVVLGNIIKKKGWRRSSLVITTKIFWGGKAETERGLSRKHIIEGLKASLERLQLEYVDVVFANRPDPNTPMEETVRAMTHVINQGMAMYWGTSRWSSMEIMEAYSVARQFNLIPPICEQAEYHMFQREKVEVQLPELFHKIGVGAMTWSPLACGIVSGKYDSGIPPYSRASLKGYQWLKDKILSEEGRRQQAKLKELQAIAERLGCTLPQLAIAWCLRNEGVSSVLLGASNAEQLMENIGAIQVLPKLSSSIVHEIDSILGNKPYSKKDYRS

In the case of `Cc1ccc(SCCNS(=O)(=O)c2ccc(F)cc2)cc1`, the cell count in assay [1] was 348. Further, the inhibition in assay [1] is 4% (inactive); in assay [3], -53.9% (inactive); in assay [7], 8.34% (inactive); in assay [8], 12.7% (inactive). The inhibition of aggregation in assay [2] was -4.1% (inactive). For the same compound, the figures for the nuclei count in assay [2] and in assay [3] were 106% and 122%, respectively. The fluorescence slope in assay [4] is -0.55 (inactive); in assay [6], 0.0043 (inactive). Further, the NADPH fluorescence slope in assay [5] is -3.1e-05 (inactive).
On to `CCCCc1ccc(NC(=O)N[C@H](C(=O)O)C(C)CC)cc1` (stereo partly drawn), for which the cell count in assay [1] amounted to 610. The inhibition in assay [1] is -13.3% (inactive); in assay [3], -22.1% (inactive); in assay [7], 4.79% (inactive); in assay [8] it was 14.4% (inactive). The inhibition of aggregation in assay [2] is -22.8% (inactive). Moreover, the nuclei count in assay [2] was 109%; in assay [3], 118%. In addition, the fluorescence slope in assay [4] was -0.446 (inactive); in assay [6] it was 0.00522 (inactive). In addition, the NADPH fluorescence slope in assay [5] was -3.7e-05 (inactive).
On to `Cc1ccccc1NC(=O)C1CCC(C)(C(=O)O)C1(C)C` (stereo not drawn), for which the cell count in assay [1] stood at 485. For the same compound, the inhibition in assay [1] is 3.5% (inactive); in assay [3], -269% (inactive); in assay [7], -5.54% (inactive); in assay [8], 8.98% (inactive). The inhibition of aggregation in assay [2] is 1.6% (inactive). For the same compound, the nuclei count was 94.4% in assay [2] and 109% in assay [3]. The results for the fluorescence slope in assay [4] and in assay [6] were -0.581 (inactive) and 0.00574 (inactive), respectively. Further, the NADPH fluorescence slope in assay [5] is 1.1e-05 (inactive).
Turning to `C=C(C)COc1ccc(-c2nc(N)ncc2Oc2ccccc2OCC)c(O)c1`, the cell count in assay [1] was determined as 291. For the same compound, the inhibition in assay [1] is -11% (inactive); in assay [3], -17.8% (inactive); in assay [7] it was 17.7% (inactive); in assay [8], -3.29% (inactive). In addition, the inhibition of aggregation in assay [2] was -19.9% (inactive). Further, the nuclei count stood at 111% in assay [2] and 114% in assay [3]. Also, the fluorescence slope is -0.655 (inactive) in assay [4] and 0.00507 (inactive) in assay [6]. In addition, the NADPH fluorescence slope in assay [5] was 4.1e-05 (inactive).
Turning to `COC(=O)c1sc(NC(=O)COc2ccccc2OC)nc1C`, in assay [1], the cell count was found to be 368. In addition, the inhibition is -4.7% (inactive) in assay [1], -153% (inactive) in assay [3], 9.11% (inactive) in assay [7] and 2.53% (inactive) in assay [8]. Besides, in assay [2], the inhibition of aggregation is -9.7% (inactive). Besides, the nuclei count came to 96.7% in assay [2] and 122% in assay [3]. In addition, the results for the fluorescence slope in assay [4] and in assay [6] were -0.229 (inactive) and 0.00636 (inactive), respectively. For the same compound, the NADPH fluorescence slope in assay [5] was -2.1e-05 (inactive).
For the compound `COc1ccccc1Nc1nc(N)nc(CN2CCN(c3ccccc3F)CC2)n1`, the cell count in assay [1] was 561. Further, the inhibition in assay [1] was -12.1% (inactive); in assay [3], 25.3% (inactive); in assay [7] it was -5.08% (inactive); in assay [8], -10.4% (inactive). In addition, the inhibition of aggregation in assay [2] was -5.7% (inactive). Also, the nuclei count in assay [2] is 97.3%; in assay [3] it was 97.6%. In addition, the fluorescence slope in assay [4] is -0.571 (inactive); in assay [6] it was 0.00301 (inactive). In assay [5], the NADPH fluorescence slope was -2.2e-05 (inactive).
As to `O=C(Nc1ccc(N2CCOCC2)c(F)c1)c1ccncc1`, the cell count in assay [1] turned out to be 262. Also, the inhibition in assay [1] is -3.2% (inactive); in assay [3], -30% (inactive); in assay [7] it was -9.16% (inactive); in assay [8] it was -33.6% (inactive). Also, the inhibition of aggregation in assay [2] was 0.1% (inactive). In addition, the results for the nuclei count in assay [2] and in assay [3] were 99.8% and 90%, respectively. Besides, the fluorescence slope in assay [4] was -0.451 (inactive); in assay [6], 0.00591 (inactive). For the same compound, the NADPH fluorescence slope in assay [5] was 8.4e-05 (inactive).
With `COc1ccc(-c2cc(C(=O)NCCc3ccccc3)no2)cc1OC`, the cell count in assay [1] stood at 364. Besides, the inhibition was -23% (inactive) in assay [1], -58.5% (inactive) in assay [3], 7.88% (inactive) in assay [7] and -6.93% (inactive) in assay [8]. The inhibition of aggregation in assay [2] is -2.1% (inactive). For the same compound, the nuclei count in assay [2] came to 98.3%; in assay [3], 105%. Further, the fluorescence slope in assay [4] was -0.298 (inactive); in assay [6], 0.00599 (inactive). The NADPH fluorescence slope in assay [5] was -2.2e-05 (inactive).
